# Compound activity as filed in PubChem.
# PREPL inhibitor – inhibits the human prolyl oligopeptidase-like enzyme. recombinant PREPL, fluorescence polarization activity-based probe. inhibition, % at 5.96 µM. actives 0.68% (n = 320,000). AID 2751;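 further: 0% = enzyme with DMSO and 100% = wells lacking enzyme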
# UCH37 inh – inhibitors of human deubiquitinating enzyme UCH37; actives 0.33% (n = 330,000); Q9Y5K5; inhibition, % (no concentration beside the values); AID 588478; purified proteasome/UCH37, Ub-AMC cleavage fluorescence;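 active means mean inhibition over replicate wells above about 20%, limit read from the data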;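 further: 0% = compound-free wells with enzyme and 100% = wells lacking proteasome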
#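 Test system – human UCH37 enzyme supplied as purified proteasome complex · Incubation – 30 min preincubation with enzyme, 25 min cleavage at room temperature · Detection – AMC fluorescence from Ub-AMC cleavage, excitation 355 nm, emission 460 nm · Benchmarks – no-proteasome wells (full inhibition) and compound-free wells (no inhibition)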
# Apaf-1 inh – inhibitors of human Apaf-1 apoptosome. O14727. reconstituted apoptosome caspase-3 activity, DEVD-Rh110 fluorescence. inhibition, % at 20 µM. actives 0.71% (n = 330,000); active means inhibition of at least 40% at 20 µM;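 further: plate controls were DMSO wells for no effect and DEVD-CHO caspase inhibitor wells for full effect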
#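 System: reconstituted apoptosome with Apaf-1, cytochrome c, caspase-9, procaspase-3, dATP; Signal: Rh110 fluorescence intensity; Schedule: 30 min compound preincubation, 50 min activation, room temperature; Reagent: cytochrome c trigger plus (Z-DEVD)2-Rh110 caspase-3 substrate.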
# UBC13 polyUb – inhibitors of human UBC13 polyubiquitin chain formation. actives 0.47% (n = 330,000). inhibition, % at 20 µM. P61088. AID 485273. TR-FRET; in the data active means inhibition above about 45%, passing the limit was not always enough
# PREPL confirm – human PREPL inhibition, confirmation. shares compounds with PREPL inhibitor. recombinant PREPL, fluorescence polarization activity probe. inhibition, % at 5.96 µM. actives 67% (n = 2,000);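 further: 0% = protein with DMSO and 100% = wells lacking protein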
# Casp3 UBC13 ctr – counter-screen for UBC13 inhibitors: human caspase-3 inhibition | actives 4% (n = 1,400) | inhibition, % at 20 µM | shares compounds with UBC13 polyUb | AID 488856 | Recombinant caspase-3, Caspase-Glo 3/7 luminescence, 60 min;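 active means mean inhibition across replicates above about 26%, limit read from the data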;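 further: plate controls were DMSO with caspase-3 for no effect and DMSO wells lacking enzyme for full effect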
# UBC13 confirm – human UBC13 polyubiquitin inhibition, confirmed; inhibition, % at 10 µM; shares compounds with UBC13 polyUb; actives 68% (n = 1,400); UBC13 polyubiquitination, TR-FRET, biochemical; in the data active means inhibition above about 45%
# Numbers without * were called inactive; i = inactive; / = not tested or not shown. An excerpt weighted towards active compounds, which were near 1.5% of everything screened. Unless noted, no stated cut-off is given here; in the data, active means inhibition above about 43%; inactive means the rest.
SMILES,PREPL inhibitor,UCH37 inh,Apaf-1 inh,UBC13 polyUb,PREPL confirm,others
C(=NN1CCN(C(c2ccccc2)c2ccccc2)CC1)c1ccc2c(c1)OCO2,/,3,/,/,/,
COc1ccc(C(C)=NNC(=O)Cn2nc([N+](=O)[O-])cc2C)cc1,/,1,/,/,/,
C#CCOCCOCCOCCNc1nc(N2CCN(C(=O)CCCCCCCCCCNC(=O)Cn3cc(CCCCCN)nn3)CC2)nc(N2CCN(C(=O)CCCCCCCCCCNC(=O)[C@@H](CCC(=O)O)n3cc(CCCCCN)nn3)CC2)n1,44*,0,59*,96*,35,Casp3 UBC13 ctr=1;UBC13 confirm=79*
Clc1ccc(/C=N/c2c(-c3ccc(Cl)cc3)nc3n2CCS3)cc1,-7,/,2,-17,/,
Cc1nn(-c2ccccc2)c(C)c1C=NNC(=O)CSc1nc2ccccc2c(=O)n1-c1ccccc1,/,4,/,/,/,
Cc1ccc(Cc2c(C)nc3nc(SCC(=O)NCCCN4CCCCCC4)nn3c2C)cc1,53*,/,38,103*,42,Casp3 UBC13 ctr=8;UBC13 confirm=101*
C#CCOCCOCCOCCNc1nc(N2CCN(C(=O)C(Cc3ccc(O)cc3)n3cc(C(N)CC(C)C)nn3)CC2)nc(N2CCN(C(=O)C(Cc3cc4ccccc4[nH]3)n3cc(C(N)Cc4ccc(O)cc4)nn3)CC2)n1 (stereo not drawn),52*,3,35,78*,51*,Casp3 UBC13 ctr=-1;UBC13 confirm=59*
CC(C)CC(C(=O)NC(C)(C)C)N(Cc1ccccc1Cl)C(=O)c1snc(C(N)=O)c1N (stereo not drawn),/,-30,18,71*,/,Casp3 UBC13 ctr=4;UBC13 confirm=93*
CCOc1ccc(-c2cnc(NCc3cccc4ccccc34)n2CCOC)cc1,47*,2,14,16,43,
CCNC(=S)N=Nc1c(O)[nH]c2ccc(C(C)C)cc12,7,0,5,90*,/,Casp3 UBC13 ctr=1;UBC13 confirm=88*
CCC[C@@H](CN1CCC[C@H]1CN1C(N)=NC[C@H]1CC(C)C)N1C[C@@H]([C@H](C)CC)N(CCCC2CCCC2)C1=N,46*,3,53*,78*,45*,Casp3 UBC13 ctr=2;UBC13 confirm=83*
Cc1ccc(C(=O)Oc2coc(CSc3nnc(NC(=O)c4cccs4)s3)cc2=O)cc1,76*,-11,5,-3,85*,
COc1cc(C(=O)NCC(=O)NN=C(C)c2ccc3c(c2)CCCC3)cc(OC)c1OC,/,2,/,/,/,
CCOc1ccc2nc(NC3=NC(C)(C)C=C(C)N3)nc(C)c2c1,16,-14,34,57*,/,Casp3 UBC13 ctr=2;UBC13 confirm=64*
CC[N+]1(C)CCC(=C2c3ccccc3CC(=O)c3sccc32)CC1 (stereo not drawn),4,7,-11,0,/,
O=C(O)c1ccccc1Nc1ccccc1C(=O)O,-1,6,-1,-4,/,
COc1ccc(Nc2nc(NN=Cc3ccc(N(C)C)cc3)nc(C)c2[N+](=O)[O-])cc1,/,6,/,/,/,
CCOc1ccc2nc(N=Cc3nc(-c4ccccc4)oc3O)sc2c1,/,-1,/,/,/,
C#CCOCCOCCOCCNc1nc(N2CCN(C(=O)[C@H](CCCCN)n3cc([C@@H](N)C(C)CC)nn3)CC2)nc(N2CCN(C(=O)[C@H](Cc3cc4ccccc4[nH]3)n3cc([C@@H](N)CC(C)C)nn3)CC2)n1 (stereo partly drawn),58*,2,-2,100*,58*,Casp3 UBC13 ctr=-2;UBC13 confirm=116*
C#CCOCCOCCOCCNc1nc(N2CCN(C(=O)C([C@@H](C)CC)n3cc(C(N)CO)nn3)CC2)nc(N2CCN(C(=O)[C@H](CCC(=O)O)n3cc(C(N)Cc4ccc(O)cc4)nn3)CC2)n1 (stereo partly drawn),/,2,-2,-10,/,
COc1ccc2cc(C(=O)C3CCCN(C(=O)c4cccnc4)C3)ccc2c1 (stereo not drawn),45*,i,-1,23,39,
O=C(C[n+]1ccc(C(=O)NN=Cc2ccc(Cl)cc2Cl)cc1)c1ccccc1,/,10,/,/,/,
COc1ccc(CC2S/C(=N/N=Cc3ccccc3O)NC2=O)cc1 (stereo not drawn),/,1,/,/,/,
N#C/C(=C\Nc1ccccc1O)c1nc2ccccc2o1,48*,4,/,/,36,
Nc1ccc(C(=O)N(CCO)CCO)cc1,21,3,-4,1,/,
NC(=S)N=Nc1c(O)n(C2OC(=O)c3ccccc32)c2ccccc12 (stereo not drawn),8,-6,6,88*,/,Casp3 UBC13 ctr=0;UBC13 confirm=104*
